Measured values from different studies.
Lines come from different studies, so protocols differ.
Target: SRSF protein kinase 3 (SRPK3, Homo sapiens, UniProt Q9UPE1)

SMILES	assay	conditions	remaining binding [%]
O=C(NCCCN1CCOCC1)c1ccc(Nc2nccc(-c3cc4ccccc4s3)n2)cc1	binding, competition with immobilised ligand	1 µM	99
C[C@@H](c1ccc(-n2cnc3c(N)ncnc32)cc1)N1CCc2nn(C)c(Cc3ccccc3)c2C1=O	binding, competition with immobilised ligand	0.1 µM	76
FC(F)(F)Oc1cccc(-c2cnc3ccc(-c4ccncc4)nn23)c1	binding, competition with immobilised ligand	5 µM	41
Cc1c(NC(=O)c2cc(C(N)=O)nc3cc(F)ccc23)c(C(F)(F)F)nn1Cc1ccc(C#N)cc1	cell-free assay, competition with immobilised ligand	1 µM	100
CN(C)c1ncc(F)c(-c2cnn3ncccc23)n1	binding	1 µM	100
Nc1ncc2c(n1)-c1c([nH]c3ccc(C#CC4CC4)cc13)CCCC2	binding, competition with immobilised ligand	1 µM	90
CNC(=O)[C@@H]1CC[C@@H](n2c(-c3ccc4cnccc4c3)nc3ccc(C(=O)NCc4cccc(C(N)=O)c4)cc32)C1	binding, competition with immobilised ligand	1 µM	92
CCS(=O)(=O)c1cc2cc(C[C@@](O)(CC(C)(C)c3ccc(F)cc3C(N)=O)C(F)(F)F)[nH]c2cn1	cell-free assay, competition with immobilised ligand	1 µM	100
O=C(Nc1c[nH]nc1C(=O)NC1CCNCC1)c1cc(F)cc(F)c1	binding, competition with immobilised ligand	1 µM	88
N[C@H]1CCN(c2nccc(-c3cnn4ncccc34)n2)C1	binding	1 µM	66
O=C(Nc1cccnn1)N1CC(C/C=C/c2cncc(Oc3ccc(C(F)(F)F)cn3)n2)C1	cell-free assay, competition with immobilised ligand	1 µM	100
C=CC(=O)N1CCC(C(=O)NCC(=O)N2CCN(c3nc(-c4cnc(N)nc4C(F)F)nc(N4CCOCC4)n3)CC2)CC1	binding, competition with immobilised ligand	1 µM	99
C[C@H]1CCN(c2nccc(-c3cnn4ncccc34)n2)C1	binding	1 µM	68
C[C@@H]1CN(c2cc(-c3n[nH]c4ccc(OC5(C)CC5)cc34)ncn2)C[C@H](C)O1	cell-free assay, competition with immobilised ligand	0.1 µM	100
O=C(NCCCN1CCOCC1)c1ccc(Nc2ncc(Cl)c(-c3ccc(Cl)s3)n2)cc1	binding, competition with immobilised ligand	1 µM	100
CC1CCCN1c1nccc(-c2cnn3ncccc23)n1 (stereo not drawn)	binding	1 µM	86
C[C@@H]1CN(c2ccc3ncc(-c4ccc5[nH]nc(C6CC6)c5c4)n3n2)C[C@H](C)O1	binding, competition with immobilised ligand	0.5 µM	85
NS(=O)(=O)c1cc(NC(=O)Cc2ccccc2)ccc1Oc1cccc(Cl)c1	cell-free assay, competition with immobilised ligand	1 µM	100
CN(CCCC(F)(F)F)c1nccc(-c2cnn3ncccc23)n1	binding	1 µM	100
COc1cnc(Nc2cccc(S(N)(=O)=O)c2)nc1N1CCN(c2ccccc2)C(=O)C1	binding, competition with immobilised ligand	1 µM	79
COc1ccc2c(O[C@@H]3C[C@H]4C(=O)N[C@]5(C(=O)O)CC5/C=C\CCCCC[C@H](NC(=O)OC5CCCC5)C(=O)N4C3)cc(-c3csc(NC(=O)C(C)C)n3)nc2c1C (stereo partly drawn)	cell-free assay, competition with immobilised ligand	1 µM	57
CCN1CCN(Cc2ccc(C(=O)Nc3ccc(C)c(Oc4ccc5c(c4)CC(=O)N5)c3)cc2C(F)(F)F)CC1	binding, competition with immobilised ligand	1 µM	99
CO[C@H]1CC[C@H](CNc2ccc(S(=O)(=O)NC(=O)c3ccc(N4CCN(CC5=C(c6ccc(Cl)cc6)CC(C)(C)CC5)CC4)cc3Oc3cnc4[nH]ccc4c3)cc2[N+](=O)[O-])CC1	cell-free assay, competition with immobilised ligand	1 µM	100
COc1ccnn2ncc(-c3ccnc(N(C)C)n3)c12	binding	1 µM	67
